Experimental data from ChEMBL document CHEMBL1773037, “Evaluation of superior BACE1 cleavage sequences containing unnatural amino acids” (Bioorg Med Chem, 2011).

Substrate: CC[C@H](C)[C@H](N)C(=O)N[C@@H](CCCCN)C(=O)N[C@H](C(=O)N[C@@H](CCC(=O)O)C(=O)N[C@@H](CCC(=O)O)C(=O)N[C@H](C(=O)N[C@@H](CO)C(=O)N[C@@H](CCC(=O)O)C(=O)N[C@H](C(=O)N[C@@H](CC(N)=O)C(=O)N[C@@H](CC(C)C)C(=O)N[C@@H](CC(=O)O)C(=O)N[C@@H](C)C(=O)N[C@@H](CCC(=O)O)C(=O)N[C@@H](Cc1ccccc1)C(=O)N[C@@H](CCCNC(=N)N)C(=O)N[C@@H](Cc1cnc[nH]1)C(=O)N[C@@H](CC(=O)O)C(=O)N[C@@H](CO)C(=O)NCC(N)=O)C(C)C)[C@@H](C)CC)[C@@H](C)O
Experiment: Activity of recombinant BACE assessed as substrate cleavage at 105 uM after 15 mins by HPLC analysis
Outline: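 Kinetic run: rBACE1 (33 nM) added to eicosapeptide amide at final concentrations 0–105, 37 °C, 15 min. Aliquots analysed by HPLC, and initial rates taken from the decrease in substrate peak area. Km obtained from a plot of [S]/v versus [S]. Measurements done three times and averaged.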

B1: Beta-secretase 1 (Homo sapiens), P56817 (protein)
chain: MAQALPWLLLWMGAGVLPAHGTQHGIRLPLRSGLGGAPLGLRLPRETDEEPEEPGRRGSFVEMVDNLRGKSGQGYYVEMTVGSPPQTLNILVDTGSSNFAVGAAPHPFLHRYYQRQLSSTYRDLRKGVYVPYTQGKWEGELGTDLVSIPHGPNVTVRANIAAITESDKFFINGSNWEGILGLAYAEIARPDDSLEPFFDSLVKQTHVPNLFSLQLCGAGFPLNQSEVLASVGGSMIIGGIDHSLYTGSLWYTPIRREWYYEVIIVRVEINGQDLKMDCKEYNYDKSIVDSGTTNLRLPKKVFEAAVKSIKAASSTEKFPDGFWLGEQLVCWQAGTTPWNIFPVISLYLMGEVTNQSFRITILPQQYLRPVEDVATSQDDCYKFAISQSSTGTVMGAVIMEGFYVVFDRARKRIGFAVSACHVHDEFRTAAVEGPFVTLDMEDCGYNIPQTDESTLMTIAYVMAAICALFMLPLCLMVCQWRCLRCLRQQHDDFADDISLLK
Km: 5.5 µM
kcat: 1720 s⁻¹
